# Assay outcomes from PubChem BioAssay.
# MLL AF4-AF9 inh = inhibitors of AF4 peptide binding to AF9, primary screen, biochemical, AlphaScreen, biotin-AF4 peptide, FLAG-AF9, single point; 350,000 compounds, 0.47% hits; inhibition, % at 10 µM; AID 651704, 2012; Protein AF-9 (Homo sapiens), P42568;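 active means every replicate reaching a set inhibition limit, whatever the replicate mean, cut at about 25% in these data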;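 further: 0% = plate neutral control median and 100% = total signal loss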
# S100A4 MyoIIA = inhibitors of S100A4-myosin IIA peptide binding, primary screen, biochemical, fluorescence polarization, TAMRA-MyoIIA peptide; AID 652163, 2013; Protein S100-A4 (Homo sapiens), P26447; 360,000 compounds, 0.14% hits; inhibition, % at 10.7 µM;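 active means mean inhibition of at least 70% across replicates, with every replicate also reaching that level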
#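 Material: S100A4 monomer (human). Medium: Calcium-containing HEPES buffer, pH 7.2. Probe or stimulus: labelled myosin peptide probe, 5 nM. Compound dosing: one concentration per compound. Timing: polarization read 5 min after assay mix addition, stable 5–60 min. Benchmarks: DMSO as neutral control, TFP as positive control.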
# RAD52 inh = RAD52 DNA annealing inhibitors, primary screen, biochemical, FRET, single point, set 2. inhibition, % at 18.7 µM. 360,000 compounds, 0.46% hits. recombinant RAD52 DNA annealing, FRET fluorescence;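 active means every replicate showing at least 50% inhibition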
# ERAP1 HTS inh = human ERAP1 aminopeptidase inhibitors, primary screen, biochemical, single point, plate reader; Endoplasmic reticulum aminopeptidase 1 (Homo sapiens), Q9NZ08; recombinant ERAP1, Leu-AMC fluorescence, 60 min; inhibition, % at 10.7 µM; 340,000 compounds, 0.15% hits;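 active means mean replicate inhibition of at least 30%, or all replicates individually reaching that 30% level; inactive means mean below 30% and not every replicate reaching it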;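 further: 0% = neutral control wells and 100% = L-leucinethiol positive control wells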
# Target sequence (Q9NZ08 whole entry, looked up): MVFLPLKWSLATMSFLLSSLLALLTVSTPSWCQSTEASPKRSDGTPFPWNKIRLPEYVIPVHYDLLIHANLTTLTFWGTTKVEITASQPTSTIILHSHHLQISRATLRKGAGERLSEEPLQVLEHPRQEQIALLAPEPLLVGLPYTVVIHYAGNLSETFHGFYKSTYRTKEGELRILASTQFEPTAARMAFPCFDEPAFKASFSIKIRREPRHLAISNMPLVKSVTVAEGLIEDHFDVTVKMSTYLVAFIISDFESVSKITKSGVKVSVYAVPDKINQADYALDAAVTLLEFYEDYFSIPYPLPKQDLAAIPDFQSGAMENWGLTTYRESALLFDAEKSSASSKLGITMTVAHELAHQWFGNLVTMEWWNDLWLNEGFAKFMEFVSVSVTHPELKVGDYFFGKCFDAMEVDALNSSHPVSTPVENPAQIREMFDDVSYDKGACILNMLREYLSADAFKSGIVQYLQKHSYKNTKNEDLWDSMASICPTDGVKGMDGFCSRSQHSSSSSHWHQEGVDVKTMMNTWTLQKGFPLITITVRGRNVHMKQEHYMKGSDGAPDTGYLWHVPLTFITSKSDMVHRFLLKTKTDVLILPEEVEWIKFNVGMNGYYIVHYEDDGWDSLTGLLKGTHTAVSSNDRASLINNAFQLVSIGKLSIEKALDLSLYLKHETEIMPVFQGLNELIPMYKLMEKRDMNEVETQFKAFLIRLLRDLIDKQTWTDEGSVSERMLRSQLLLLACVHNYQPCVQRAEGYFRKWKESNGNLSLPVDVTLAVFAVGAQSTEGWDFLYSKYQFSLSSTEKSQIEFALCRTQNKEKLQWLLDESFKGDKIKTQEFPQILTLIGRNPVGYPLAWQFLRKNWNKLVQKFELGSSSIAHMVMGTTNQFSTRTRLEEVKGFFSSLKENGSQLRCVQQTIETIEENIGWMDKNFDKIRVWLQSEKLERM
# GSIS activator = GLuc luminescence reporter in INS-1E cells, primary screen for activators of glucose-dependent secretion of insulin. INS-1E GLuc reporter insulin secretion, 2-3 h. activation, % at 16.6 µM. 370,000 compounds, 0.61% hits. AID 743287, 2014;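 active means lowest replicate activation of at least 40%, so every replicate reaches that level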;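 further: 0% = median of neutral control wells and 100% = median of IBMX positive control wells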
# Active calls of the source: *; · = no result shown; ! = not confirmed by another sample. The list is not random: actives were taken first. Their share in the collection is about 1.5%.
SMILES,MLL AF4-AF9 inh,S100A4 MyoIIA,RAD52 inh,ERAP1 HTS inh,GSIS activator
Cc1ccccc1NC(=O)CN1C(=O)S/C(=C/c2cccnc2)C1=O,-4.7,10.2,-17.2,-0.9,40.0*
CCOC(=O)c1c(CSC(=N)N)n(-c2ccc(Br)cc2)c2cc(Br)c(OC(C)=O)cc12,·,·,·,·,7.2
NC(=O)c1ccsc1NC(=O)COC(=O)CNC(=O)c1ccc(Cl)cc1,0.4,-3.6,-13.5,-2.4,49.9*
CO[C@H]1CN(C)C(=O)c2ccc(NC(C)=O)cc2OC[C@@H](C)N(C(=O)Cc2ccccn2)C[C@@H]1C,0.4,2.3,0.0,-0.1,-1.0
COc1ccc(-c2nc(C3CCCCC3)c3cc(OC)ccc3n2)cc1,0.8,0.2,-6.3,1.6,9.9
COc1cccc(-c2cnc3c(c2)C(=O)N([C@@H](C)CO)C[C@@H](C)[C@@H](CN(C)C(C)=O)O3)c1,-3.7,-1.0,-3.2,-3.1,8.0
COc1cc(/C=C/C(=O)OCC(=O)N2CCCC2)ccc1OCC#N,31.2*,16.2,-3.8,10.7,23.5
CN(C(=O)CCc1nnc(-c2ccc(-c3ccccc3)cc2)o1)C1CCOCC1,-9.2,11.4,-14.9,-1.6,-1.6
CN(C)CCNc1ccc2nnn3c4ccc(O)cc4c(=O)c1c23,-3.5,1.1,48.2,1.4,20.8
CC(=O)N1C[C@@H]2C(c3ccccc3)[C@H](C1)N2S(C)(=O)=O (stereo not given in full),·,·,·,·,-1.0
Oc1cc(Nc2ccncc2)cc2cccnc12,70.0*,7.7,-39.3,7.7,·
Cc1[nH]c2ccccc2c1C(=O)CSc1ccccc1,·,·,·,·,-5.5
COc1cc2c(cc1OC)/C(=C/c1ccc(Cl)cc1)C(=O)OC2,16.3,-8.2,·,·,61.8*
CN(C)CC#Cc1ccc([C@@H]2[C@@H](CO)N3CCCCN(CC4CC4)C[C@H]23)cc1,15.8,10.1,54.6*,0.1,21.8
Cn1c(=O)[nH]c(=O)c2c1nc(N1CCCCC1)n2C/C=N/Nc1ccc(C(=O)O)cc1,-10.4,3.2,-40.3,-1.0,48.8*
Cc1noc(C)c1S(=O)(=O)N(C)C[C@@H]1OCCCC[C@H](C)Oc2ccc(NC(=O)C3CCCCC3)cc2C(=O)N([C@H](C)CO)C[C@H]1C,5.9,111.0*,-36.2,-2.1,-18.1
COc1ccc2c3c(n(C)c2c1)[C@@H](CO)N(CC1CCOCC1)CC31CN(C(C)=O)C1,-3.9,·,·,·,4.5
CC(C)NC(=O)OC[C@H]1O[C@H](C#Cc2ccc(C(C)(C)C)cc2)C=C[C@H]1O,4.6,-2.4,-10.2,0.6,63.7*
O=[N+]([O-])c1cccc(-c2nnc3cccc(Cl)n23)c1,-1.6,-0.9,-10.5,-1.8,51.9
O=S(=O)(c1ccccc1F)N1[C@@H]2CNC[C@H]1C2c1ccc(/C=C/c2ccccc2)cc1 (stereo not given in full),7.4,-15.7,51.9*!,0.5,-5.5
O=C(Cc1ccccc1)N1CC(=O)N2[C@H](C1)[C@@H](c1ccc(-c3ccccc3)cc1)[C@@H]2CO,1.1,18.2,-20.3,1.6,-9.5
O=C(C[C@H]1C[C@@H]2c3cc(NC(=O)C4CCOCC4)ccc3O[C@@H]2[C@H](CO)O1)NCCN1CCCCC1,-10.0,114.9*,9.6,0.0,5.0
CNC(=S)N1N=C(c2ccc(OC)cc2)CC1c1ccc(N(C)C)cc1 (stereo not given),·,·,·,·,-24.4
COc1ccc2c3c([nH]c2c1)[C@@H](CO)N(Cc1cccnc1)CC31CN(C(=O)c2cccnc2)C1,·,0.3,-18.3,·,9.0
O=C(CCc1ccccc1)NNC(=O)COc1ccccc1Cl,7.9,3.5,-9.3,-1.8,137.0*
Cc1noc(C)c1NC(=O)N(C)C[C@H]1OCCCC[C@H](C)Oc2ccc(NS(=O)(=O)c3ccc(F)cc3)cc2C(=O)N([C@H](C)CO)C[C@@H]1C,-7.7,134.2*,-36.6,-7.5,-4.9
CCOC(=O)c1c(C)n(CC(O)CN(CC)CC)c2cc(Br)c(OC)cc12 (stereo not given),-1.3,2.1,12.8,-2.2,68.4*
CCCNC(=O)N1CC2(C1)CN(C(=O)COC)[C@H](CO)c1c2c2ccc(OC)cc2n1C,·,·,·,·,10.5
CN1CCCC1CCNC1C2CC3CC(C2)CC1C3 (stereo not given),·,·,·,·,46.4*
Cc1ccccc1Cn1ccc(NC(=O)c2cc3nc(-c4ccco4)cc(C(F)(F)F)n3n2)n1,·,·,·,·,66.2*
